Results reported in ChEMBL document CHEMBL3124837, “Bicyclic 1-hydroxy-2-oxo-1,2-dihydropyridine-3-carboxamide-containing HIV-1 integrase inhibitors having high antiviral potency against cells harboring raltegravir-resistant integrase mutants” (J Med Chem, 2014).

Legend:
[1] = test system: HOS; assay: Cytotoxicity against HOS cells assessed as reduction in ATP level after 48 hrs by luciferase reporter gene assay; type: cell-based; details: human
Method in brief: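 HOS cells in DMEM with 5% FBS and 5% newborn calf serum, seeded 4000 per well the day before, exposed to compound for 48 h at 37 °C. Cells lysed and ATP measured with a luciferase (ATPlite) read-out. Signal normalized to untreated cells; CC50 from regression fit.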

[2] = target: T1, Human immunodeficiency virus type 1 integrase (Human immunodeficiency virus 1, UniProt Q7ZJM1); assay: Inhibition of HIV-1 integrase-mediated strand transfer activity using [32P]-labeled oligonucleotide as substrate after 2 hrs by densitometric analysis
T1 sequence (Q7ZJM1 whole entry): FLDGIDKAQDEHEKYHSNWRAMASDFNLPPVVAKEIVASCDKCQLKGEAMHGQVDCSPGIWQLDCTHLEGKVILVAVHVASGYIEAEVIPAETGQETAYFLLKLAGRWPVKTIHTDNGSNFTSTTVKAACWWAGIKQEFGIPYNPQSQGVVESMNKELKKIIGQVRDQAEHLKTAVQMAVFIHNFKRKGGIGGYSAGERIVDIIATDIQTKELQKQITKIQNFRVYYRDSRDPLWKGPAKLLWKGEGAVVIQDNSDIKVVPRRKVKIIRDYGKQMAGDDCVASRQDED
Method in brief: (§1)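 400 nM integrase with 20 nM [γ-32P]-labeled DNA in 50 mM MOPS pH 7.2, 7.5 mM MgCl2, 14 mM 2-mercaptoethanol; compounds in DMSO. The substrate for 3′-processing was 21T/21B duplex, and for strand transfer the precleaved 19T/21B duplex. Reactions ran 2 h at 37 °C and were quenched with formamide/SDS loading buffer.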

[3] = target: T1, Human immunodeficiency virus type 1 integrase; assay: Inhibition of HIV-1 integrase-mediated 3'-processing activity using [32P]-labeled oligonucleotide as substrate after 2 hrs by densitometric analysis; method in brief: as §1
[4] = test system: Human immunodeficiency virus 1; assay: Antiviral activity against wild-type Human immunodeficiency virus 1 infected in HOS cells preincubated for 3 hrs followed by viral infection measured after 48 hrs by luciferase reporter gene assay; type: functional, organism-based; details: Human immunodeficiency virus 1, HOS
Method in brief: (§2)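 VSV-g-pseudotyped single-round HIV-1 luciferase vector (pNLNgoMIVR-ΔLUC; IN mutants made by site-directed mutagenesis), produced by 293T transfection. HOS cells seeded the day before, given compound over 10 μM to 0.0005 μM (11 serial dilutions), 3 h at 37 °C, then virus added; 48 h at 37 °C. Luciferase read-out normalized to no-compound infectivity; EC50 from regression fit.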

[5] = test system: Human immunodeficiency virus 1; assay: Antiviral activity against Human immunodeficiency virus 1 harboring integrase Y143R mutant infected in HOS cells preincubated for 3 hrs followed by viral infection measured after 48 hrs by luciferase reporter gene assay; type: functional, organism-based; details: Human immunodeficiency virus 1, HOS; method in brief: as §2
[6] = Selectivity index, ratio of CC50 for HOS cells to EC50 for wild-type Human immunodeficiency virus 1
[7] = test system: Human immunodeficiency virus 1; assay: Antiviral activity against Human immunodeficiency virus 1 harboring integrase G140S/Q148H double mutant infected in HOS cells preincubated for 3 hrs followed by viral infection measured after 48 hrs by luciferase reporter gene assay; type: functional, organism-based; details: Human immunodeficiency virus 1, HOS; method in brief: as §2
[8] = test system: Human immunodeficiency virus 1; assay: Antiviral activity against Human immunodeficiency virus 1 harboring integrase N155H mutant infected in HOS cells preincubated for 3 hrs followed by viral infection measured after 48 hrs by luciferase reporter gene assay; type: functional, organism-based; details: Human immunodeficiency virus 1, HOS; method in brief: as §2
[9] = test system: Human immunodeficiency virus 1; assay: Ratio of raltegravir EC50 to compound EC50 for Human immunodeficiency virus 1 harboring integrase E138K/Q148K double mutant; type: functional
Method in brief: (§3)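 VSV-g-pseudotyped single-round HIV-1 luciferase vectors, produced in 293T cells, carrying WT or site-directed mutant IN (G118R, Y143R, N155H, G140S+Q148H, E138K+Q148K). HOS cells were pretreated 3 h at 37 °C with compound (10 μM to 0.0005 μM, 11 serial dilutions), infected, and incubated 48 h. Luciferase signal was normalized to no-compound infectivity, and EC50 was taken from regression fit. Ratios were formed from these EC50s.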

[10] = test system: Human immunodeficiency virus 1; assay: Ratio of EC50 for Human immunodeficiency virus 1 harboring integrase N155H mutant to EC50 for wild-type Human immunodeficiency virus 1; type: functional
[11] = test system: Human immunodeficiency virus 1; assay: Ratio of raltegravir EC50 to compound EC50 for Human immunodeficiency virus 1 harboring integrase N155H mutant; type: functional; method in brief: as §3
[12] = test system: Human immunodeficiency virus 1; assay: Ratio of EC50 for Human immunodeficiency virus 1 harboring integrase G118R mutant to EC50 for wild-type Human immunodeficiency virus 1; type: functional; method in brief: as §3
[13] = test system: Human immunodeficiency virus 1; assay: Ratio of raltegravir EC50 to compound EC50 for Human immunodeficiency virus 1 harboring integrase G140S/Q148H double mutant; type: functional; method in brief: as §3
[14] = test system: Human immunodeficiency virus 1; assay: Ratio of raltegravir EC50 to compound EC50 for Human immunodeficiency virus 1 harboring integrase Y143R mutant; type: functional; method in brief: as §3

Row | SMILES | CC50 [1] | IC50 [2] | IC50 [3] | EC50 [4] | EC50 [5] | selectivity ratio [6] | EC50 [8] | further results
1 | Cc1nnc(C(=O)NC(C)(C)c2nc(C(=O)NCc3ccc(F)cc3)c(O)c(=O)n2C)o1 | > 100 µM | – | – | – | – | – | – | –
2 | O=C(NCc1ccc(F)cc1F)c1cc2ccccc2n(O)c1=O | – | 19.7 µM | > 333 µM | – | – | – | – | –
3 | COc1cccc2cc(C(=O)NCc3ccc(F)cc3F)c(=O)n(O)c12 | – | > 333 µM | > 333 µM | – | – | – | – | –
4 | O=C(NCc1ccc(F)c(Cl)c1)c1c(O)c2cccnc2n(O)c1=O | 102 µM | 0.027 µM | 4.7 µM | 0.035 µM | 0.054 µM | 2910 | 0.148 µM | EC50 [7]: 0.489 µM
5 | O=C(NCc1ccc(F)c(F)c1)c1c(O)c2cccnc2n(O)c1=O | 192 µM | 0.04 µM | 3.6 µM | 0.02 µM | 0.045 µM | 9600 | 0.189 µM | EC50 [7]: 0.507 µM
6 | O=C(NCc1ccc(F)cc1F)c1c(O)c2cccnc2n(O)c1=O | 137 µM | 0.055 µM | 1.2 µM | 0.0062 µM | 0.011 µM | 22100 | 0.031 µM | Ratio EC50 [9]: 10; Ratio EC50 [10]: 5; Ratio EC50 [11]: 10; Ratio EC50 [12]: 6; EC50 [7]: 0.308 µM; Ratio EC50 [13]: 10; Ratio EC50 [14]: 10
7 | O=C(NCc1ccc(F)c(Cl)c1)c1c(O)c2cccnc2[nH]c1=O | – | 7.8 µM | 125 µM | – | – | – | – | –
8 | O=C(NCc1ccc(F)c(F)c1)c1c(O)c2cccnc2[nH]c1=O | – | 8.1 µM | 93 µM | – | – | – | – | –
9 | O=C(NCc1ccc(F)cc1F)c1c(O)c2cccnc2[nH]c1=O | – | 7.1 µM | > 333 µM | – | – | – | – | –
10 | O=C(NCc1ccc(F)c(Cl)c1)c1cc2cccc(O)c2n(O)c1=O | – | 0.53 µM | 17 µM | – | – | – | – | –
11 | O=C(NCc1ccc(F)c(F)c1)c1cc2cccc(O)c2n(O)c1=O | – | 0.78 µM | 24 µM | – | – | – | – | –
12 | O=C(NCc1ccc(F)cc1F)c1cc2cccc(O)c2n(O)c1=O | – | 18 µM | 43 µM | – | – | – | – | –
13 | O=C(NCc1ccc(F)c(Cl)c1)c1cc2cccnc2n(O)c1=O | > 250 µM | 0.014 µM | 9.4 µM | 0.038 µM | 0.034 µM | > 6580 | 0.09 µM | –
14 | O=C(NCc1ccc(F)c(F)c1)c1cc2cccnc2n(O)c1=O | > 250 µM | 0.017 µM | 13.6 µM | 0.062 µM | 0.04 µM | > 4030 | 2.2 µM | –
15 | O=C(NCc1ccc(F)cc1F)c1cc2cccnc2n(O)c1=O | > 250 µM | 0.041 µM | 6.1 µM | 0.0051 µM | – | > 49000 | 0.134 µM | Ratio EC50 [10]: 26; EC50 [7]: 0.438 µM
